Tests used:
[1] = molecular target: Muscarinic acetylcholine receptor M4 (Homo sapiens) (UniProt P08173); test: Inhibitory activity against [3H]-cyclic AMP accumulation in CHO transfected cells mediated by Muscarinic acetylcholine receptor M4
[2] = molecular target: T1, Muscarinic acetylcholine receptor M1 (Rattus norvegicus, UniProt P08482)
T1 sequence (P08482 whole entry): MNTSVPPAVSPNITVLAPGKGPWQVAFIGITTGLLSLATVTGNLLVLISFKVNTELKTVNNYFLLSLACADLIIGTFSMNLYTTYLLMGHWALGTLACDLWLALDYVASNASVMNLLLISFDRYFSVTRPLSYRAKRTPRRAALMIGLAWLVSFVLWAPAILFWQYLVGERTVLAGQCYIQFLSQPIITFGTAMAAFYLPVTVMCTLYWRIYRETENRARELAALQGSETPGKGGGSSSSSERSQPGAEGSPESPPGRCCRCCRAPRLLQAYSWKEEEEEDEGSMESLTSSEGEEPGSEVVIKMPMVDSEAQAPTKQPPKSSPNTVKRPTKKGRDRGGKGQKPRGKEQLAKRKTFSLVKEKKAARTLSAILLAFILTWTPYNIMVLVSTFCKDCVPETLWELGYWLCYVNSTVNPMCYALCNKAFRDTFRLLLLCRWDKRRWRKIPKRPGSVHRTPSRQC

[3] = molecular target: T2, Muscarinic acetylcholine receptor M2 (Homo sapiens, UniProt P08172); test: Inhibitory activity against [3H]quinuclidinyl Benzilate binding to Muscarinic acetylcholine receptor M2 in the absence of GTP
T2 sequence (P08172 whole entry): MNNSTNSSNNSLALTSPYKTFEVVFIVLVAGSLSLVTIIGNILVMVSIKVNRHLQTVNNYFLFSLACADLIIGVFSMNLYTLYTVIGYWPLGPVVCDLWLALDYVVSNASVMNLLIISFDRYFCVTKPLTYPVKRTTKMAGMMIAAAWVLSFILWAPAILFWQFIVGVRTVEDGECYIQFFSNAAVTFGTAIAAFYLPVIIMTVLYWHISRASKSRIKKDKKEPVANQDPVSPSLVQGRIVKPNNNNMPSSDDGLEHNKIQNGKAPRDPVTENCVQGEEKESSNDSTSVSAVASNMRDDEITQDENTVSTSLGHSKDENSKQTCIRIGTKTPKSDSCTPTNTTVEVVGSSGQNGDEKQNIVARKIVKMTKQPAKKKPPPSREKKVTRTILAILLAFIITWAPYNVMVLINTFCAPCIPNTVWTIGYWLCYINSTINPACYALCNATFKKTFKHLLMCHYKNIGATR
How it was run: (§1)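 Membranes from CHO cells expressing human M2 receptor. Competition against 0.1 nM [3H]quinuclidinyl benzilate in 25 mM sodium phosphate pH 7.4, 5 mM MgCl2, without or with 10 μM GTP; 30 min at 37 °C, triplicate. Nonspecific binding with 1 μM atropine. Filtration, scintillation counting.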

[4] = molecular target: Muscarinic acetylcholine receptor M2 (Homo sapiens) (UniProt P08172); test: Inhibition of binding of 0.1 nM [3H]quinuclidinyl benzilate to Muscarinic acetylcholine receptor M2 in membranes of transfected CHO cells in the presence of 10 uM GTP
[5] = molecular target: T1, Muscarinic acetylcholine receptor M1; test: Affinity versus [3H]oxotremorine M (agonist) binding to Muscarinic acetylcholine receptor M1 in Rat Cerebral Cortical Membranes, (Kd=[…])
[6] = molecular target: Muscarinic acetylcholine receptor M2 (Homo sapiens) (UniProt P08172); test: Inhibition of binding of [3H]quinuclidinyl benzilate to Muscarinic acetylcholine receptor M2 in membranes of transfected CHO cells
[7] = molecular target: T2, Muscarinic acetylcholine receptor M2; test: Inhibition of binding of [3H]quinuclidinyl benzilate to muscarinic receptors in membranes of CHO cells transfected with Muscarinic acetylcholine receptor M2; format: cell membranes
[8] = molecular target: Muscarinic acetylcholine receptor M2 (Homo sapiens) (UniProt P08172); test: Inhibition of binding of 0.1 nM [3H]quinuclidinyl benzilate to Muscarinic acetylcholine receptor M2 in membranes of transfected CHO cells in the absence of GTP
[9] = molecular target: T1, Muscarinic acetylcholine receptor M1; test: The compound was evaluated for inhibition of binding of [3H]quinuclidinyl benzilate to Muscarinic acetylcholine receptor M1 in Rat Cerebral Cortical Membranes
How it was run: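 Rat cerebral cortex membranes were homogenised in 50 mM Tris-HCl pH 7.4 and diluted in HEPES binding buffer. They were incubated with 0.2 nM [3H]quinuclidinyl benzilate in 20 mM HEPES pH 7.4 with 10 mM MgCl2 and 100 mM NaCl for 30 min at 37 °C, in triplicate. Nonspecific binding used 1 µM atropine. Filtration was followed by scintillation counting.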

[10] = molecular target: T2, Muscarinic acetylcholine receptor M2; test: Inhibitory activity against [3H]quinuclidinyl Benzilate binding to Muscarinic acetylcholine receptor M2 in the presence of GTP
How it was run: as §1

[11] = molecular target: T1, Muscarinic acetylcholine receptor M1; test: Inhibition of binding of [3H]quinuclidinyl benzilate to Muscarinic acetylcholine receptor M1 in rat cerebral cortical membranes at 100 uM concentration; format: cell membranes, Membrane
How it was run: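 Rat cortical membranes with 0.2 nM [3H]quinuclidinyl benzilate in HEPES pH 7.4 with 10 mM MgCl2 and 100 mM NaCl, 30 min at 37 °C, triplicate. Atropine 1 µM defined nonspecific binding. Percent inhibition was read at 100 µM test agent; mean ± SEM, n = 4.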

Compound: CC(=O)OC1CC2CCCC1N2 (stereo unspecified)
- IC50 [1]: 11 nM (agonist)
- Ki [2]: 22000 nM
- IC50 [3]: 17 nM
- IC50 [4]: 120 nM
- Ki [5]: 5.6 nM
- Ki [6]: 2.6 nM
- Ki [7]: 2.6 nM
- IC50 [8]: 17 nM
- Ki [9]: 22000 nM
- IC50 [10]: 120 nM
- Ki [11]: 22000 nM

Reference: ChEMBL document CHEMBL1131242, “6beta-Acetoxynortropane: a potent muscarinic agonist with apparent selectivity toward M2-receptors” (J Med Chem, 1998)
